Calls of active or inactive are those of the source. The rule behind the calls is not given here.
What was measured:
Collagenase 3 [1] = target: T1, Collagenase 3 (Homo sapiens, UniProt P45452); assay: Inhibition of MMP13 (unknown origin)
In short: (§1)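 FRET assay with the catalytic domain of recombinant human MMP and a 5-FAM/QXL520 peptide substrate. Buffer was HEPES pH 7.5 with CaCl2, 0.01% Brij-35, 0.1 mg/ml BSA and 5% DMSO. Enzyme and compound were preincubated 10 min, then substrate was added. Fluorescence (ex 490/em 520 nm) was read every 5 min for 2 h at room temperature, and the initial linear slope was used. Curves had 12 doses, 3-fold dilutions from 100 μM, run in duplicate and averaged.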

[2] = Stability in rat liver microsomes; type: ADME, Microsome
In short: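 Rat liver microsomes at 0.3 mg/ml protein with 1 μM compound, in 100 mM potassium phosphate pH 7.4, 2 mM NADPH, 3 mM MgCl2. Incubated in duplicate for 60 min at 37 °C with shaking, with a duplicate NADPH-free control. Sampled at T=0 and 60 min into cold acidified acetonitrile with internal standards. Percent parent remaining measured by LC-MS/MS (ESI, MRM).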

[3] = Stability in rat liver microsomes assessed as parent compound remaining at 1 uM measured after 60 mins in presence of NADPH by LC-MS/MS analysis; type: ADME, Microsome; details: read-out: Stability
In short: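 Compound at 1 μM was incubated with 0.3 mg/ml rat liver microsomes in 100 mM potassium phosphate pH 7.4 with 2 mM NADPH and 3 mM MgCl2, in duplicate at 37 °C for 60 min. A control without NADPH was run alongside. Samples at 0 and 60 min were quenched in cold acidified acetonitrile with internal standards, and percent parent remaining was measured by LC-MS/MS.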

Rattus norvegicus [4] = assay: Chondro-protective activity in MIA-induced Sprague-Dawley rat osteoarthritis model assessed as reduction in proteoglycan loss on LTP at 1 mg, ia administered once per week for 3 weeks starting from 5 days post MIA treatment and measured after 26 days post MIA injection; type: functional; set-up: scale not given: the % may be the effect or the level left
In short: (§2)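 Male Sprague-Dawley rats (175–200 g) received 2 mg MIA in 40 μl into the right knee. Saline suspensions were given intra-articularly on days 5, 12 and 19, with 8 rats per group and 5 naive rats. Right knees were taken on day 26, then formalin-fixed, decalcified, paraffin-sectioned and toluidine blue-stained. A veterinary pathologist scored cell loss (area without viable chondrocytes), proteoglycan loss (staining intensity), bone resorption and osteophytes. Statistics were ANOVA or Kruskal-Wallis with post-tests versus vehicle.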

[5] = target: Matrix metalloproteinase-9 (Homo sapiens, UniProt P14780); assay: Inhibition of recombinant human MMP9 using QXL520-gamma-Abu-Pro-Cha-Abu-Smc-His-Ala-Dab(5-FAM)-Ala-Lys-NH2 as substrate measured every 5 mins for 2 hrs by FRET assay; in short: as §1
[6] = target: 72 kDa type IV collagenase (Homo sapiens, UniProt P08253); assay: Inhibition of recombinant human MMP2 using QXL520-gamma-Abu-Pro-Cha-Abu-Smc-His-Ala-Dab(5-FAM)-Ala-Lys-NH2 as substrate measured every 5 mins for 2 hrs by FRET assay; in short: as §1
Stromelysin-2 = Stromelysin-2 (Homo sapiens, UniProt P09238); assay: Inhibition of recombinant human MMP10 using QXL520-gamma-Abu-Pro-Cha-Abu-Smc-His-Ala-Dab(5-FAM)-Ala-Lys-NH2 as substrate measured every 5 mins for 2 hrs by FRET assay
Rattus norvegicus [7] = assay: Chondro-protective activity in MIA-induced Sprague-Dawley rat osteoarthritis model assessed as reduction in proteoglycan loss on MTP at 1 mg, ia administered once per week for 3 weeks starting from 5 days post MIA treatment and measured after 26 days post MIA injection; type: functional; set-up: scale not given: the % may be the effect or the level left; in short: as §2
[8] = target: Matrix metalloproteinase-14 (Homo sapiens, UniProt P50281); assay: Inhibition of recombinant human MMP14 using QXL520-gamma-Abu-Pro-Cha-Abu-Smc-His-Ala-Dab(5-FAM)-Ala-Lys-NH2 as substrate measured every 5 mins for 2 hrs by FRET assay; in short: as §1
Rattus norvegicus [9] = assay: Chondro-protective activity in MIA-induced Sprague-Dawley rat osteoarthritis model assessed as reduction in proteoglycan loss on LFC at 1 mg, ia administered once per week for 3 weeks starting from 5 days post MIA treatment and measured after 26 days post MIA injection; type: functional; set-up: scale not given: the % may be the effect or the level left; in short: as §2
Interstitial collagenase = target: T2, Interstitial collagenase (Homo sapiens, UniProt P03956); assay: Inhibition of recombinant human MMP1 using QXL520-gamma-Abu-Pro-Cha-Abu-Smc-His-Ala-Dab(5-FAM)-Ala-Lys-NH2 as substrate measured every 5 mins for 2 hrs by FRET assay; in short: as §1
T2 sequence (P03956 whole entry): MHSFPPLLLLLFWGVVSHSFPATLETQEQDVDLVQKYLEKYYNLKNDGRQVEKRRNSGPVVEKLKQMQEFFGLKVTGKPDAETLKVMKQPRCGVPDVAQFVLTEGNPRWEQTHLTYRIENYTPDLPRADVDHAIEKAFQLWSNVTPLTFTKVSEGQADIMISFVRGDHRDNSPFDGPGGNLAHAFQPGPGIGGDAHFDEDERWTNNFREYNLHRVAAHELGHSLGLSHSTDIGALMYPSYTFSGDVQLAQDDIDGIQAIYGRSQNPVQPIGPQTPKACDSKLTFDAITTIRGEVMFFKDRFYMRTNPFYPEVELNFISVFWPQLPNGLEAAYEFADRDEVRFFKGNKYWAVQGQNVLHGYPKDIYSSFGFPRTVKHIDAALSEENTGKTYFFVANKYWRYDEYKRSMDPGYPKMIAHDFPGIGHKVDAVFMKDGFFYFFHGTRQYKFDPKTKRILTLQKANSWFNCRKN

Stromelysin-1 = Stromelysin-1 (Homo sapiens, UniProt P08254); assay: Inhibition of recombinant human MMP3 using QXL520-gamma-Abu-Pro-Cha-Abu-Smc-His-Ala-Dab(5-FAM)-Ala-Lys-NH2 as substrate measured every 5 mins for 2 hrs by FRET assay; in short: as §1
Matrilysin = target: T3, Matrilysin (Homo sapiens, UniProt P09237); assay: Inhibition of recombinant human MMP7 using QXL520-gamma-Abu-Pro-Cha-Abu-Smc-His-Ala-Dab(5-FAM)-Ala-Lys-NH2 as substrate measured every 5 mins for 2 hrs by FRET assay; in short: as §1
T3 sequence (P09237 whole entry): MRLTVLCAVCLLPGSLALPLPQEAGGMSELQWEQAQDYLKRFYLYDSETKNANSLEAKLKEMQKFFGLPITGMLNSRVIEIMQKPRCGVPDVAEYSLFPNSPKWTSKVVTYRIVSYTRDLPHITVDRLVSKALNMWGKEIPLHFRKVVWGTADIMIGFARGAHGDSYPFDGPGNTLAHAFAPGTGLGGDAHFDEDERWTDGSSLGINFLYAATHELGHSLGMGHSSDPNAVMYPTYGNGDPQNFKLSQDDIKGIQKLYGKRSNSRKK

Collagenase 3 [10] = target: T1, Collagenase 3; assay: Inhibition of recombinant human MMP13 using QXL520-gamma-Abu-Pro-Cha-Abu-Smc-His-Ala-Dab(5-FAM)-Ala-Lys-NH2 as substrate measured every 5 mins for 2 hrs by FRET assay
In short: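 Catalytic domain of human recombinant MMP-13. Buffer: HEPES pH 7.5, CaCl2, 0.01% Brij-35, 0.1 mg/ml BSA and 5% DMSO. Compound was preincubated with enzyme for 10 min before substrate addition. Fluorescence (ex 490, em 520 nm) was read at room temperature. IC50 came from initial linear slopes over 12 doses, 3-fold dilutions from 100 μM, in duplicate, reported as the mean.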

[11] = target: Macrophage metalloelastase (Homo sapiens, UniProt P39900); assay: Inhibition of recombinant human MMP12 using QXL520-gamma-Abu-Pro-Cha-Abu-Smc-His-Ala-Dab(5-FAM)-Ala-Lys-NH2 as substrate measured every 5 mins for 2 hrs by FRET assay; in short: as §1
Rattus norvegicus [12] = assay: Chondro-protective activity in MIA-induced Sprague-Dawley rat osteoarthritis model assessed as reduction in cell loss on lateral tibial plateau at 1 mg, ia administered once per week for 3 weeks starting from 5 days post MIA treatment and measured after 26 days post MIA injection; type: functional; set-up: scale not given: the % may be the effect or the level left; in short: as §2
Neutrophil collagenase = Neutrophil collagenase (Homo sapiens, UniProt P22894); assay: Inhibition of recombinant human MMP8 using QXL520-gamma-Abu-Pro-Cha-Abu-Smc-His-Ala-Dab(5-FAM)-Ala-Lys-NH2 as substrate measured every 5 mins for 2 hrs by FRET assay; in short: as §1
Rattus norvegicus [13] = assay: Chondro-protective activity in MIA-induced Sprague-Dawley rat osteoarthritis model assessed as reduction of osteophyte score at 0.06 mg, ia administered once per week for 3 weeks starting from 5 days post MIA treatment and measured after 26 days post MIA injection; type: functional; set-up: scale not given: the % may be the effect or the level left; in short: as §2
Rattus norvegicus [14] = assay: Chondro-protective activity in MIA-induced Sprague-Dawley rat osteoarthritis model assessed as reduction of bone resorption in lateral femoral condyle at 0.06 mg, ia administered once per week for 3 weeks starting from 5 days post MIA treatment and measured after 26 days post MIA injection; type: functional; set-up: scale not given: the % may be the effect or the level left; in short: as §2
Rattus norvegicus [15] = assay: Chondro-protective activity in MIA-induced Sprague-Dawley rat osteoarthritis model assessed as reduction of bone resorption in tibia at 0.06 mg, ia administered once per week for 3 weeks starting from 5 days post MIA treatment and measured after 26 days post MIA injection; type: functional; set-up: scale not given: the % may be the effect or the level left; in short: as §2
Rattus norvegicus [16] = assay: Chondro-protective activity in MIA-induced Sprague-Dawley rat osteoarthritis model assessed as reduction of bone resorption in medial femoral condyle at 0.06 mg, ia administered once per week for 3 weeks starting from 5 days post MIA treatment and measured after 26 days post MIA injection; type: functional; set-up: scale not given: the % may be the effect or the level left; in short: as §2
Rattus norvegicus [17] = assay: Chondro-protective activity in MIA-induced Sprague-Dawley rat osteoarthritis model assessed as reduction of cell loss at 0.06 mg, ia administered once per week for 3 weeks starting from 5 days post MIA treatment and measured after 26 days post MIA injection; type: functional, organism-based; in short: as §2

Stromelysin-1, sequence (P08254 whole entry): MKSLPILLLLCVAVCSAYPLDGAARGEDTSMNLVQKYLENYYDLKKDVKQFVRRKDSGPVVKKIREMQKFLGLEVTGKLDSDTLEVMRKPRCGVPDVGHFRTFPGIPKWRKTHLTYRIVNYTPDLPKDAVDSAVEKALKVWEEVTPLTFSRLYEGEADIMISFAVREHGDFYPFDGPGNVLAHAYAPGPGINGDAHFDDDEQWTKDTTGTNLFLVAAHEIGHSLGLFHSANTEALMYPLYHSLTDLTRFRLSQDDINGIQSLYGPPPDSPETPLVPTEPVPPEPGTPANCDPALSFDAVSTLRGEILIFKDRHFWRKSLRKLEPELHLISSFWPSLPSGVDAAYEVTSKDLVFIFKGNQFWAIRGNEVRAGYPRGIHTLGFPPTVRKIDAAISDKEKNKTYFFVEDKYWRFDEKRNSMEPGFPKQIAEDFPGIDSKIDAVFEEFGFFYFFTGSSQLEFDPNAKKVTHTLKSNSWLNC
Stromelysin-2, sequence (P09238 whole entry): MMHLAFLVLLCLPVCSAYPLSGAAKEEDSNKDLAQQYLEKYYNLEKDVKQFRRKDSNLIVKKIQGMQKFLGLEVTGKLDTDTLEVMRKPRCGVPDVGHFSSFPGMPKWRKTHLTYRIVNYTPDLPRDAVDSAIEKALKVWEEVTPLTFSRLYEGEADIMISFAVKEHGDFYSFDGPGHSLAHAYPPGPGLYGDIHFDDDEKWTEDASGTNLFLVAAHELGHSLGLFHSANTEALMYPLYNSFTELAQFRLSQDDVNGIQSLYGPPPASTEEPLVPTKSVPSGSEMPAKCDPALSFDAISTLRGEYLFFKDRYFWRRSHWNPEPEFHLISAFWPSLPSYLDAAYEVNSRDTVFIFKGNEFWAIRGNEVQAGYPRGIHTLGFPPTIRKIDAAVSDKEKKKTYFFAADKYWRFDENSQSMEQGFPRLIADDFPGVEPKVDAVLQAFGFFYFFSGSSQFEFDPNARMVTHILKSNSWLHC
72 kDa type IV collagenase, sequence (P08253 whole entry): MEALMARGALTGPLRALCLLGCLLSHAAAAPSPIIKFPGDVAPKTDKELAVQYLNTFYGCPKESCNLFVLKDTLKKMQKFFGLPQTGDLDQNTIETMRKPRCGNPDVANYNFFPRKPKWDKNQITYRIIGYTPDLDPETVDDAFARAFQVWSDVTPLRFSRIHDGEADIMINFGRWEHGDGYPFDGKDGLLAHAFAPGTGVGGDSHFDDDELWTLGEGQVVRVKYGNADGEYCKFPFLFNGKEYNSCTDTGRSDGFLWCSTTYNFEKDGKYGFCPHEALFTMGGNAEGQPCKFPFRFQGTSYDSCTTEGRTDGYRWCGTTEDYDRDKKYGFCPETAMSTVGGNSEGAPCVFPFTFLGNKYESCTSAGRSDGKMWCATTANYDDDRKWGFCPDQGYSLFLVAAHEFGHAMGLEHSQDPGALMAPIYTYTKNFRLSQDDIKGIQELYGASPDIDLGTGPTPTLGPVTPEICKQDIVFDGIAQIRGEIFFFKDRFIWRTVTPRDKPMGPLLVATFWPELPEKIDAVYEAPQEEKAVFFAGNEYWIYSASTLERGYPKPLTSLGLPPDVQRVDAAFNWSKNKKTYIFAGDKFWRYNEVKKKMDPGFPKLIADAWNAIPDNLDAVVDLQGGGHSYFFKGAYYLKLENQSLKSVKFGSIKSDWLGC
Neutrophil collagenase, sequence (P22894 whole entry): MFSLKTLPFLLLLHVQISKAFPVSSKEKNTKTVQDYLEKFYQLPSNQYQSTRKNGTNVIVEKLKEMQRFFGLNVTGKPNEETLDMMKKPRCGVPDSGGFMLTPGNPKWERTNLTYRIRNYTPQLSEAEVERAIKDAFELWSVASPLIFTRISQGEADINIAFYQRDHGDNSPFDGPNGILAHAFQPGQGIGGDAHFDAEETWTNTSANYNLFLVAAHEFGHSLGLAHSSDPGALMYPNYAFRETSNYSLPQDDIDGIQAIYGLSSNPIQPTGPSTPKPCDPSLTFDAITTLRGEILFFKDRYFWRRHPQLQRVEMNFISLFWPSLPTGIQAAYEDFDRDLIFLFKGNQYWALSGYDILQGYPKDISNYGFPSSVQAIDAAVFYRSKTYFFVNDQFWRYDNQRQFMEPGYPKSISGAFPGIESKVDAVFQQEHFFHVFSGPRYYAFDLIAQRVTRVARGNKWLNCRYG
Macrophage metalloelastase, sequence (P39900 whole entry): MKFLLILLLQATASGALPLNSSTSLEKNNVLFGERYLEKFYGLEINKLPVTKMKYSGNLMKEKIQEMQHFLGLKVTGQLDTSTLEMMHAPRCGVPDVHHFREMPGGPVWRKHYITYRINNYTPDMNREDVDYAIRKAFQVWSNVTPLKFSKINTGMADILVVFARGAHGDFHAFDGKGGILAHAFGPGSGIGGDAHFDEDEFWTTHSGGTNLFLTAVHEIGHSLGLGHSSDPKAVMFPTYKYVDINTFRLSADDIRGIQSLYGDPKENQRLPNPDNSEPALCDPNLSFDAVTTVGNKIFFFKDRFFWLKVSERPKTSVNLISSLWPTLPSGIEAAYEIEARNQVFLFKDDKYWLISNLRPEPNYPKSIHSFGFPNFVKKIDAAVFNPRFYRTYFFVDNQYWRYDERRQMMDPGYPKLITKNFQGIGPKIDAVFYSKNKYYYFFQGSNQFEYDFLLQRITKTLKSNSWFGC
Matrix metalloproteinase-9, sequence (P14780 whole entry): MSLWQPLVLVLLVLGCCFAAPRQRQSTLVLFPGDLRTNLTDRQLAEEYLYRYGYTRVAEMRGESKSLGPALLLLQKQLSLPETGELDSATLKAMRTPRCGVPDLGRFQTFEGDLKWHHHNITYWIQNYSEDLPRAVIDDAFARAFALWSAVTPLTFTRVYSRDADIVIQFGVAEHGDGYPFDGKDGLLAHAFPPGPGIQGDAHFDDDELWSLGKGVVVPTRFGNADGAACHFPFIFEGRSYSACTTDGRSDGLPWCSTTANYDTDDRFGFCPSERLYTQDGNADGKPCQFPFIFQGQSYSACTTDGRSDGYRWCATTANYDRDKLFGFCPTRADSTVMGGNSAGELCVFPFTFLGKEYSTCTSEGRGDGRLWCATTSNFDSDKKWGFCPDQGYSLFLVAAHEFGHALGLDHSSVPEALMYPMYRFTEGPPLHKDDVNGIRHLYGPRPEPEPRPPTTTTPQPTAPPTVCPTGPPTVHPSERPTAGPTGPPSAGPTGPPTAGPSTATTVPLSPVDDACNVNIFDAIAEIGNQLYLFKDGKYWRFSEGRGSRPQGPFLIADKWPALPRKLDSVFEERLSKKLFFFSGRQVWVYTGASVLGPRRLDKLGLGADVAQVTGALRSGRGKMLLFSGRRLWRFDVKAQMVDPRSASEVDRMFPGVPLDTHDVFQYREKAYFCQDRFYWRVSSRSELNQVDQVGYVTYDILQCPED

## C[C@@H](NC(=O)c1cc(C(=O)NCc2ccc(-c3nnn[nH]3)cc2)ncn1)c1ccccc1
Collagenase 3 [1]
  IC50: > 0.1 µM

## Cc1cc(CNC(=O)c2cc(C(=O)NCc3ccc(F)c(C)c3)ncn2)ccc1F
[2]
  Stability: 0.6%

## [2H]C([2H])(NC(=O)c1cc(C(=O)NCc2ccc(F)c(C)c2)ncn1)c1ccc(C(=O)O)cc1
[3]
  remaining at 1 h, 1 µM: 99%
Rattus norvegicus [4]
  Activity: 15%
[5]
  IC50: 74 µM
[6]
  IC50: > 100 µM
Stromelysin-2
  IC50: 1 µM
Rattus norvegicus [7]
  Activity: 15%
[8]
  IC50: > 100 µM
Rattus norvegicus [9]
  Activity: 15%
Interstitial collagenase
  IC50: > 100 µM
Stromelysin-1
  IC50: > 100 µM
Matrilysin
  IC50: > 100 µM
Collagenase 3 [10]
  IC50: 0.0048 µM
[11]
  IC50: > 100 µM
Rattus norvegicus [12]
  Activity: 8%
Neutrophil collagenase
  IC50: 98 µM

## C[C@H](NC(=O)c1cc(C(=O)NCc2ccc(-c3nnn[nH]3)cc2)ncn1)c1ccccc1
Collagenase 3 [1]
  IC50: < 0.01 µM

## C[C@]12C=CC(=O)C=C1CC[C@H]1[C@@H]3C[C@@H](O)[C@](O)(C(=O)CO)[C@@]3(C)C[C@H](O)[C@@]12F [TRIAMCINOLONE]
Rattus norvegicus [13]
  Activity: 40%
Rattus norvegicus [14]
  Activity: 49%
Rattus norvegicus [15]
  Activity: 34%
Rattus norvegicus [16]
  Activity: 49%
Rattus norvegicus [17]
  Activity: inactive

## Cc1cc(CNC(=O)c2cc(C(=O)NCc3ccc(C(=O)O)cc3)ncn2)ccc1F
[3]
  remaining at 1 h, 1 µM: 90%

Reference: ChEMBL document CHEMBL4828711, “Development of a selective matrix metalloproteinase 13 (MMP-13) inhibitor for the treatment of Osteoarthritis” (Eur J Med Chem, 2021)
